Data taken from ChEMBL document CHEMBL1681674, “Synthesis of 3-phenylpyrazolopyrimidine-1,2,3-triazole conjugates and evaluation of their Src kinase inhibitory and anticancer activities” (Bioorg Med Chem Lett, 2011).

Experiments:
[1] = target: T1, Proto-oncogene tyrosine-protein kinase Src (Homo sapiens, UniProt P12931); assay: Inhibition of GST-fussed c-SRC after 30 mins
MDA-MB-361 [2] = assay: Cytotoxicity against c-SRC expressing human MDA-MB-361 cells assessed as inhibition of cell proliferation at 50 uM after 72 hrs relative to control; format: functional; settings: MDA-MB-361, 72 h
Procedure, shortened: (§1)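 Proliferation of SK-Ov-3, MDA-MB-361 and HT-29 cells was measured after 72 h exposure at 50 μM. Growth is expressed as a percentage of the DMSO vehicle control, set at 100%, with no compound. All experiments were run in triplicate.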

HT-29 [3] = assay: Cellular uptake in c-SRC expressing human HT-29 cells; format: ADME, cell-based
MDA-MB-361 [4] = assay: Cellular uptake in c-SRC expressing human MDA-MB-361 cells; format: ADME, cell-based
SK-OV-3 [5] = assay: Cellular uptake in c-SRC expressing human SKOV3 cells; format: ADME, cell-based
[6] = target: T1, Proto-oncogene tyrosine-protein kinase Src; assay: Inhibition of GST-fussed c-SRC up to 250 uM after 30 mins
Procedure, shortened: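 Src kinase enzyme inhibition was assessed at concentrations up to 250 μM.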

SK-OV-3 [7] = assay: Cytotoxicity against c-SRC expressing human SKOV3 cells assessed as inhibition of cell proliferation at 50 uM after 72 hrs relative to control; format: functional; settings: SK-OV-3, 72 h; procedure, shortened: as §1
HT-29 [8] = assay: Cytotoxicity against c-SRC expressing human HT-29 cells assessed as inhibition of cell proliferation at 50 uM after 72 hrs relative to control; format: functional; settings: HT-29, 72 h; procedure, shortened: as §1

T1 sequence (P12931 2-536 limits assumed): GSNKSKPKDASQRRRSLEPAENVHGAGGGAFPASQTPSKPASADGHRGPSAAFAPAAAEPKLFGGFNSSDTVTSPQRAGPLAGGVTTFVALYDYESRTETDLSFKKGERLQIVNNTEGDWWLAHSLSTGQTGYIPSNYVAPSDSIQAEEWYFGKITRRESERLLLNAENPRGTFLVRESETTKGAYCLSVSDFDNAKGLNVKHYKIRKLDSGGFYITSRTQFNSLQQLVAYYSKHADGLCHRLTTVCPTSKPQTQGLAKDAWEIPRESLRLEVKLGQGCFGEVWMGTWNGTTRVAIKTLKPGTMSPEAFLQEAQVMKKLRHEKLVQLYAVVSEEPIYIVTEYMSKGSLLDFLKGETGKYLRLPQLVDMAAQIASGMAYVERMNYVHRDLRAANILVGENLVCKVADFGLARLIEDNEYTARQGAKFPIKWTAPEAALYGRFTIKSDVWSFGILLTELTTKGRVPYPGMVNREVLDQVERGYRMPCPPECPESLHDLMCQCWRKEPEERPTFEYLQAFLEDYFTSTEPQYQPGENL

IC50 [1] [µM]	SMILES	further results
23.1	Nc1ncnc2c1c(-c1ccccc1)nn2Cc1cn(CC(=O)Nc2ccccc2)nn1	inhibition at 50 µM (MDA-MB-361 [2]): 51%
29.6	Nc1ncnc2c1c(-c1ccccc1)nn2CCn1cc(-c2ccc(F)cc2)nn1	inhibition at 50 µM (MDA-MB-361 [2]): 49%
6.2	[N-]=[N+]=NCCn1nc(-c2ccccc2)c2c(N)ncnc21	–
> 75	Cc1ccc(C(=O)Cn2cc(Cn3nc(-c4ccccc4)c4c(N)ncnc43)nn2)cc1	–
> 75	Nc1ncnc2c1c(-c1ccccc1)nn2Cc1cn(CC(=O)c2ccccc2)nn1	–
9.1	Nc1ncnc2c1c(-c1ccccc1)nn2Cc1cn(CC(=O)CCCO)nn1	–
> 75	CCCCc1cn(CCn2nc(-c3ccccc3)c3c(N)ncnc32)nn1	–
16.4	Nc1ncnc2c1c(-c1ccccc1)nn2Cc1cn(CC(=O)Nc2ccc(F)cc2)nn1	–

The next lines start with the compound.

SMILES	IC50 [1] [µM]	further results
CCOC(=O)Cn1cc(Cn2nc(-c3ccccc3)c3c(N)ncnc32)nn1	12.7	–
CC(=O)c1ccc(-c2cn(CCn3nc(-c4ccccc4)c4c(N)ncnc43)nn2)cc1	> 75	–
CCCCCCCCCCc1cn(CCn2nc(-c3ccccc3)c3c(N)ncnc32)nn1	> 75	–
Nc1ncnc2c1c(-c1ccccc1)nn2Cc1cn(CC(=O)c2ccc(Cl)cc2)nn1	> 75	–
CCCCCCc1cn(CCn2nc(-c3ccccc3)c3c(N)ncnc32)nn1	5.6	Drug uptake (HT-29 [3]): Active; Drug uptake (MDA-MB-361 [4]): Active; Drug uptake (SK-OV-3 [5]): Active
Nc1ncnc2c1c(-c1ccccc1)nn2Cc1cn(CC(=O)CCc2cccc3ccccc23)nn1	–	inhibition [6]: < 10%; inhibition at 50 µM (SK-OV-3 [7]): 48%
COc1ccc(-c2cn(CCn3nc(-c4ccccc4)c4c(N)ncnc43)nn2)cc1	17.4	inhibition at 50 µM (HT-29 [8]): 73%; inhibition at 50 µM (SK-OV-3 [7]): 58%
Nc1ncnc2c1c(-c1ccccc1)nn2CCn1cc(Cc2ccccc2)nn1	–	inhibition [6]: < 10%
CCCCCCCc1cn(CCn2nc(-c3ccccc3)c3c(N)ncnc32)nn1	> 75	–
Nc1ncnc2c1c(-c1ccccc1)nn2Cc1cn(CC(=O)Nc2ccc(Cl)cc2)nn1	> 75	–
Nc1ncnc2c1c(-c1ccccc1)nn2Cc1cn(CC(=O)c2cccs2)nn1	> 75	–
Nc1ncnc2c1c(-c1ccccc1)nn2CCn1cc(CCCCl)nn1	–	inhibition [6]: < 10%; inhibition at 50 µM (HT-29 [8]): 57%
